Test results from publication PMC9727339 (Asian Pacific Journal of Cancer Prevention : APJCP, 2022).
Where “and” joins values, the source holds several entries; their conditions need not be identical. Equal entries are not always repeated. Where two headings read alike, the source gives them in different places.

Columns and labels:
[1] = DPPH radical scavenging, 96-well colorimetric assay; format: biochemical; conditions: read-out: DPPH radical scavenging IC50 value; 30 minutes incubations; mean ± SD, n = 3
[2] = tested on: normal periodontal ligament fibroblasts (PDL); assay: Cytotoxicity in normal periodontal ligament fibroblasts; format: cell-based
Outline: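 Normal periodontal ligament fibroblasts exposed to test compound for 72 h. […] Selectivity index is the compound's IC50 on PDL divided by its IC50 on a given cancer cell line.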

[3] = tested on: skin melanoma A375.s2 cell line; assay: Antiproliferation, sulforhodamine B colorimetric bioassay, A375.s2; format: cell-based; conditions: read-out: Cytotoxicity (as of %Control) IC50, A375.s2; 72 h incubations, SRB; mean ± SD, n = 3-4
[4] = tested on: breast carcinoma MCF7 cell line; assay: Antiproliferation, sulforhodamine B colorimetric bioassay, MCF7; format: cell-based; conditions: read-out: Cytotoxicity (as of %Control) IC50, MCF7, 72 h incubations, SRB, mean ± SD, n = 3-4
[5] = tested on: breast carcinoma T47D cell line; assay: Antiproliferation, sulforhodamine B colorimetric bioassay, T47D; format: cell-based; conditions: read-out: Cytotoxicity (as of %Control) IC50, T47D, 72 h incubations, SRB, mean ± SD, n = 3-4
[6] = tested on: Nitric oxide synthase / NO in LPS prompted RAW264.7 macrophages; format: cell-based; conditions: mean ± SD, n = 3

Molecule `O=C1O[C@H]([C@@H](O)CO)C(O)=C1O` [Ascorbic acid, ascorbic acid] has an IC50 [1] of 3.37 µM.
For `N.N.[Cl][Pt][Cl]` [Cisplatin, cisplatin], the “IC50 PDL Fibro” value ([2]; 72h incubations, mean ± SD, n = 3) was “(0.21 ± 0.04) µg/mL”, the IC50 ([2]; read-out: IC50 PDL Fibro, 72h incubations, mean ± SD, n = 3) was 0.71 ± 0.13 µM and the IC50 [3] was 0.7 ± 0.1 µM. The IC50 [4] was 92.6 ± 12.5 µM, the IC50 ([4]; listed as cisplatin) was 92.6 µM and the IC50 [5] was 45.1 ± 7.84 µM. For the same molecule, the IC50 ([5]; listed as cisplatin) was 45.2 µM and 45 µM.
For `COc1ccc2c(c1)c(CC(=O)O)c(C)n2C(=O)c1ccc(Cl)cc1` [Indomethacin, indomethacin], the IC50 ([6]; Mus musculus, RAW264.7, 24 h, read-out: NOS- IC50 value (NO scavenging/antiinflammation), LPS prompted RAW264.7, 24h incubations, Griess assay) was 55.1 µM and 26.9 µg/mL and the IC50 ([6]; read-out: NOS- IC50 value (NO scavenging/antiinflammation), LPS prompted RAW264.7, 24h incubations, Griess assay) was 55.1 ± 2.25 µM.
